Measured values published in ChEMBL document CHEMBL1122132, “Synthesis, 470-MHz 1H NMR spectra, and activity of delactonized derivatives of the anticancer drug etoposide” (1982).

Assays:
Type in all cases: functional
Mus musculus [1] = test: Percent increase in life span of mouse leukemia L1210 system at a dose of 45 mg/kg
Mus musculus [2] = test: Percent increase in life span of mouse leukemia L1210 system at a dose of 30 mg/kg
Mus musculus [3] = test: Percent increase in life span of mouse leukemia L1210 system at a dose of 60 mg/kg
L1210 [4] = test: In vitro cytotoxic activity tested in mouse leukemia L1210 cells at a dose of 50.0 ug/mL; details: read-out: Survival
Summary of the method: (§1)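 Continuous mouse L1210 leukemia cell line exposed to 0.5, 5.0 or 50.0 μg/mL in a soft agar clonogenic assay. Colony survival is expressed as % of untreated control, with control set at 100.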

L1210 [5] = test: In vitro cytotoxic activity tested in mouse leukemia L1210 cells at a dose of 5.0 ug/mL; details: read-out: Survival; summary of the method: as §1
L1210 [6] = test: In vitro cytotoxic activity tested in mouse leukemia L1210 cells at a dose of 0.5 ug/mL; details: read-out: Survival; summary of the method: as §1

Row | Compound | ILS at 45 mg/kg (Mus musculus [1]) [%] | ILS at 30 mg/kg (Mus musculus [2]) [%] | ILS at 60 mg/kg (Mus musculus [3]) [%] | viability at 50 µg/mL (L1210 [4]) [%] | viability at 5 µg/mL (L1210 [5]) [%] | viability at 0.5 µg/mL (L1210 [6]) [%]
1 | COc1cc([C@@H]2c3cc4c(cc3[C@@H](O[C@@H]3O[C@@H]5CO[C@@H](C)O[C@H]5[C@H](O)[C@H]3O)[C@@H](CO)[C@@H]2CO)OCO4)cc(OC)c1O | 0 | 0 | 5 | 43 | 221 | 
2 | COc1cc([C@@H]2c3cc4c(cc3[C@@H](O[C@@H]3O[C@@H]5CO[C@@H](C)O[C@H]5[C@H](O)[C@H]3O)[C@H]3COC[C@H]23)OCO4)cc(OC)c1O | 25 | 10 | 30 | 0 | 0 | 165
3 | COc1cc([C@@H]2c3cc4c(cc3[C@@H](O[C@@H]3O[C@@H]5CO[C@@H](C)O[C@H]5[C@H](O)[C@H]3O)[C@H]3COC(=O)[C@H]23)OCO4)cc(OC)c1O [ETOPOSIDE] |  | 110 | 103 | 0 | 1 | 0
